Legend:
PrEC = test: Cytotoxicity against human PrEC cells after 72 hrs by XTT assay; assay type: cell-based
Method in brief: (§1)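 Cells grown at 37 °C, 5% CO2; HFF in DMEM with 10% FBS, PrEC in prostate epithelial growth medium. Adherent lines seeded overnight, suspension lines same day; compounds diluted from DMSO stocks into media at various final concentrations, 72 h exposure. XTT reagent added 4 h, absorbance 490 nm (reference 690 nm). Growth as % of vehicle; IC50 from sigmoidal dose-response fit; mean ± SEM, three independent experiments.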

HOP-92 = test: Growth inhibition of human HOP92 cells by sulforhodamine B assay; assay type: functional
MOLT-4 [1] = test: Growth inhibition of human MOLT4 cells by sulforhodamine B assay; assay type: functional
[2] = Growth inhibition of human Hs 578T cells by sulforhodamine B assay; assay type: functional
[3] = Cytotoxicity against HFF/tert2 after 72 hrs by XTT assay; design: species or system Homo sapiens; method in brief: as §1
OVCAR-5 = test: Growth inhibition of human OVCAR5 cells by sulforhodamine B assay; assay type: functional
SK-MEL-28 = test: Cytotoxicity against human SK-MEL-28 cells after 72 hrs by XTT assay; assay type: functional, cell-based; conditions: SK-MEL-28, 72 h; method in brief: as §1
HCC 2998 = test: Growth inhibition of human HCC2998 cells by sulforhodamine B assay; assay type: functional
M14 = test: Growth inhibition of human M14 cells by sulforhodamine B assay; assay type: functional
UACC-62 = test: Growth inhibition of human UACC62 cells by sulforhodamine B assay; assay type: functional
NCI-H226 = test: Growth inhibition of human NCI-H226 cells by sulforhodamine B assay; assay type: functional
HOP-62 = test: Growth inhibition of human HOP62 cells by sulforhodamine B assay; assay type: functional
Mus musculus [4] = test: Toxicity in NOD/SCID mouse assessed as weight loss at 5 to 50 mg/kg, iv and po for 5 days after 1 week; assay type: organism-based; design: dose 5-50 mg/kg, route oral; conditions: in vivo, 168 h
SNB-19 = test: Growth inhibition of human SNB19 cells by sulforhodamine B assay; assay type: functional
SR = test: Growth inhibition of human SR cells by sulforhodamine B assay; assay type: functional
A498 = test: Growth inhibition of human A498 cells by sulforhodamine B assay; assay type: functional
SF-539 = test: Growth inhibition of human SF539 cells by sulforhodamine B assay; assay type: functional
NCI-H23 = test: Growth inhibition of human NCI-H23 cells by sulforhodamine B assay; assay type: functional
Mus musculus [5] = test: Toxicity in NOD/SCID mouse assessed as thrombocytopenia at 5 to 50 mg/kg, iv and po for 5 days; assay type: organism-based; design: dose 5-50 mg/kg, route oral; conditions: in vivo, 120 h
Mus musculus [6] = test: Toxicity in NOD/SCID mouse assessed as leukopenia at 5 to 50 mg/kg, […] for 5 days; assay type: organism-based; design: dose 5-50 mg/kg; conditions: in vivo, po, 120 h
[7] = Growth inhibition of human […] cells by sulforhodamine B assay; assay type: functional
CCRF-CEM = test: Growth inhibition of human CCRF-CEM cells by sulforhodamine B assay; assay type: functional
MDA-MB-468 = test: Growth inhibition of human MDA-MB-468 cells by sulforhodamine B assay; assay type: functional
JVM-2 = test: Cytotoxicity against human JVM2 cells after 72 hrs by XTT assay; assay type: functional, cell-based; conditions: JVM-2, 72 h; method in brief: as §1
Ramos = test: Cytotoxicity against human Ramos cells after 72 hrs by XTT assay; assay type: functional, cell-based; method in brief: as §1
Mus musculus [8] = test: Toxicity in NOD/SCID mouse transplanted with human JeKo1 cells assessed as fatalities at 5 to 50 mg/kg, iv and po for 5 days; assay type: organism-based; design: dose 5-50 mg/kg, route oral; conditions: in vivo, 120 h
MOLT-4 [9] = test: Cytotoxicity against human MOLT4 cells after 72 hrs by XTT assay; assay type: functional, cell-based; conditions: MOLT-4, 72 h; method in brief: as §1
[10] = Cytotoxicity against human NB-EBc1 cells after 72 hrs by XTT assay; assay type: functional, cell-based; conditions: NB-EBc1, 72 h; method in brief: as §1
KM12 = test: Growth inhibition of human KM12 cells by sulforhodamine B assay; assay type: functional
DU-145 = test: Growth inhibition of human DU145 cells by sulforhodamine B assay; assay type: functional
PC-3 = test: Growth inhibition of human PC3 cells by sulforhodamine B assay; assay type: functional
HCT-15 = test: Growth inhibition of human HCT15 cells by sulforhodamine B assay; assay type: functional
[11] = Cytotoxicity against human BT-12 cells after 72 hrs by XTT assay; assay type: functional, cell-based; conditions: BT-12, 72 h; method in brief: as §1
[12] = Cytotoxicity against human Rh30 cells after 72 hrs by XTT assay; assay type: functional, cell-based; conditions: SJRH30, 72 h; method in brief: as §1
Mus musculus [13] = test: Toxicity in NOD/SCID mouse assessed as phosphorus level at 5 to 50 mg/kg, iv and po for 5 days; assay type: organism-based; design: dose 5-50 mg/kg, route oral; conditions: in vivo, 120 h
Mus musculus [14] = test: Toxicity in NOD/SCID mouse assessed as sodium level at 5 to 50 mg/kg, […] for 5 days; assay type: organism-based; design: dose 5-50 mg/kg; conditions: in vivo, po, 120 h
NCI-H460 = test: Growth inhibition of human NCI-H460 cells by sulforhodamine B assay; assay type: functional
MCF7 = test: Growth inhibition of human MCF7 cells by sulforhodamine B assay; assay type: functional
SK-MEL-5 = test: Growth inhibition of human SK-MEL-5 cells by sulforhodamine B assay; assay type: functional
OVCAR-8 = test: Growth inhibition of human OVCAR8 cells by sulforhodamine B assay; assay type: functional
[15] = read-out: Log10GI50 (converted)
[16] = read-out: Log10LC50 (converted)

## CC(/C=C/[C@@H]1C[C@]2(CO2)CC(C)(C)O1)=C\C[C@H]1CC[C@@H](NC(=O)/C=C\[C@H](C)OC(=O)C(C)C)CC1
PrEC
  IC50: 7.01 µM
HOP-92; [15]
  GI50: 0.575 µM
HOP-92; [16]
  CC50: > 100 µM
HOP-92; read-out: Log10TGI (converted)
  TGI: > 100 µM
MOLT-4 [1]; [15]
  GI50: 0.0479 µM
MOLT-4 [1]; [16]
  CC50: > 100 µM
MOLT-4 [1]; read-out: Log10TGI (converted)
  TGI: 5.62 µM
[2]; [15]
  GI50: 0.309 µM
[2]; [16]
  CC50: > 100 µM
[2]; read-out: Log10TGI (converted)
  TGI: 45.7 µM
[3]
  IC50: 9.69 µM
OVCAR-5; [15]
  GI50: 8.32 µM
OVCAR-5; [16]
  CC50: > 100 µM
OVCAR-5; read-out: Log10TGI (converted)
  TGI: > 100 µM
SK-MEL-28
  IC50: 0.55 µM
HCC 2998; [15]
  GI50: 3.47 µM
HCC 2998; [16]
  CC50: > 100 µM
HCC 2998; read-out: Log10TGI (converted)
  TGI: > 100 µM
M14; [15]
  GI50: 0.229 µM
M14; [16]
  CC50: > 100 µM
M14; read-out: Log10TGI (converted)
  TGI: 13.8 µM
UACC-62; [15]
  GI50: 0.513 µM
UACC-62; [16]
  CC50: 46.8 µM
UACC-62; read-out: Log10TGI (converted)
  TGI: 4.68 µM
NCI-H226; [15]
  GI50: 2.45 µM
NCI-H226; [16]
  CC50: > 100 µM
NCI-H226; read-out: Log10TGI (converted)
  TGI: > 100 µM
HOP-62; [15]
  GI50: 0.457 µM
HOP-62; [16]
  CC50: > 100 µM
HOP-62; read-out: Log10TGI (converted)
  TGI: > 100 µM
Mus musculus [4]
  Activity: Non-toxic
SNB-19; [15]
  GI50: 2 µM
SNB-19; [16]
  CC50: > 100 µM
SNB-19; read-out: Log10TGI (converted)
  TGI: > 100 µM
SR; [15]
  GI50: 0.0589 µM
SR; [16]
  CC50: > 100 µM
SR; read-out: Log10TGI (converted)
  TGI: 0.447 µM
A498; [15]
  GI50: 3.39 µM
A498; [16]
  CC50: > 100 µM
A498; read-out: Log10TGI (converted)
  TGI: 74.1 µM
SF-539; [15]
  GI50: 0.372 µM
SF-539; [16]
  CC50: > 100 µM
SF-539; read-out: Log10TGI (converted)
  TGI: 18.6 µM
NCI-H23; [15]
  GI50: 0.537 µM
NCI-H23; [16]
  CC50: > 100 µM
NCI-H23; read-out: Log10TGI (converted)
  TGI: 33.9 µM
Mus musculus [5]
  Activity: Non-toxic
Mus musculus [6]
  Activity: Non-toxic
[7]; [15]
  GI50: 0.427 µM
[7]; [16]
  CC50: > 100 µM
[7]; read-out: Log10TGI (converted)
  TGI: 4.68 µM
CCRF-CEM; [15]
  GI50: 0.0479 µM
CCRF-CEM; [16]
  CC50: > 100 µM
CCRF-CEM; read-out: Log10TGI (converted)
  TGI: > 100 µM
MDA-MB-468; [15]
  GI50: 0.741 µM
MDA-MB-468; [16]
  CC50: > 100 µM
MDA-MB-468; read-out: Log10TGI (converted)
  TGI: 39.8 µM
JVM-2
  IC50: 0.19 µM
Ramos
  IC50: 0.08 µM
Mus musculus [8]
  Activity: Non-toxic
MOLT-4 [9]
  IC50: 0.08 µM
[10]
  IC50: 0.66 µM
KM12; [15]
  GI50: 0.309 µM
KM12; [16]
  CC50: > 100 µM
KM12; read-out: Log10TGI (converted)
  TGI: > 100 µM
DU-145; [15]
  GI50: 0.55 µM
DU-145; [16]
  CC50: > 100 µM
DU-145; read-out: Log10TGI (converted)
  TGI: > 100 µM
PC-3; [15]
  GI50: 0.479 µM
PC-3; [16]
  CC50: > 100 µM
PC-3; read-out: Log10TGI (converted)
  TGI: 38 µM
HCT-15; [15]
  GI50: 0.794 µM
HCT-15; [16]
  CC50: > 100 µM
HCT-15; read-out: Log10TGI (converted)
  TGI: 34.7 µM
[11]
  IC50: 2.79 µM
[12]
  IC50: 0.69 µM
Mus musculus [13]
  Activity: Non-toxic
Mus musculus [14]
  Activity: Non-toxic
NCI-H460; [15]
  GI50: 0.501 µM
NCI-H460; [16]
  CC50: > 100 µM
NCI-H460; read-out: Log10TGI (converted)
  TGI: > 100 µM
MCF7; [15]
  GI50: 0.0251 µM
MCF7; [16]
  CC50: > 100 µM
MCF7; read-out: Log10TGI (converted)
  TGI: 13.8 µM
SK-MEL-5; [15]
  GI50: 0.316 µM
SK-MEL-5; [16]
  CC50: 10.2 µM
SK-MEL-5; read-out: Log10TGI (converted)
  TGI: 1.95 µM
OVCAR-8; [15]
  GI50: 0.24 µM
OVCAR-8; [16]
  CC50: > 100 µM
OVCAR-8; read-out: Log10TGI (converted)
  TGI: > 100 µM

From ChEMBL document CHEMBL1154676, “Synthetic mRNA splicing modulator compounds with in vivo antitumor activity” (J Med Chem, 2009)
